The source of these data is paper PMC10842602 (Bioorganic & medicinal chemistry, 2023).

In this test the target is T1, WT human SLACK (Homo sapiens, UniProt Q5JUK3).
T1 sequence (Q5JUK3 1-1235 isoform Q5JUK3-3): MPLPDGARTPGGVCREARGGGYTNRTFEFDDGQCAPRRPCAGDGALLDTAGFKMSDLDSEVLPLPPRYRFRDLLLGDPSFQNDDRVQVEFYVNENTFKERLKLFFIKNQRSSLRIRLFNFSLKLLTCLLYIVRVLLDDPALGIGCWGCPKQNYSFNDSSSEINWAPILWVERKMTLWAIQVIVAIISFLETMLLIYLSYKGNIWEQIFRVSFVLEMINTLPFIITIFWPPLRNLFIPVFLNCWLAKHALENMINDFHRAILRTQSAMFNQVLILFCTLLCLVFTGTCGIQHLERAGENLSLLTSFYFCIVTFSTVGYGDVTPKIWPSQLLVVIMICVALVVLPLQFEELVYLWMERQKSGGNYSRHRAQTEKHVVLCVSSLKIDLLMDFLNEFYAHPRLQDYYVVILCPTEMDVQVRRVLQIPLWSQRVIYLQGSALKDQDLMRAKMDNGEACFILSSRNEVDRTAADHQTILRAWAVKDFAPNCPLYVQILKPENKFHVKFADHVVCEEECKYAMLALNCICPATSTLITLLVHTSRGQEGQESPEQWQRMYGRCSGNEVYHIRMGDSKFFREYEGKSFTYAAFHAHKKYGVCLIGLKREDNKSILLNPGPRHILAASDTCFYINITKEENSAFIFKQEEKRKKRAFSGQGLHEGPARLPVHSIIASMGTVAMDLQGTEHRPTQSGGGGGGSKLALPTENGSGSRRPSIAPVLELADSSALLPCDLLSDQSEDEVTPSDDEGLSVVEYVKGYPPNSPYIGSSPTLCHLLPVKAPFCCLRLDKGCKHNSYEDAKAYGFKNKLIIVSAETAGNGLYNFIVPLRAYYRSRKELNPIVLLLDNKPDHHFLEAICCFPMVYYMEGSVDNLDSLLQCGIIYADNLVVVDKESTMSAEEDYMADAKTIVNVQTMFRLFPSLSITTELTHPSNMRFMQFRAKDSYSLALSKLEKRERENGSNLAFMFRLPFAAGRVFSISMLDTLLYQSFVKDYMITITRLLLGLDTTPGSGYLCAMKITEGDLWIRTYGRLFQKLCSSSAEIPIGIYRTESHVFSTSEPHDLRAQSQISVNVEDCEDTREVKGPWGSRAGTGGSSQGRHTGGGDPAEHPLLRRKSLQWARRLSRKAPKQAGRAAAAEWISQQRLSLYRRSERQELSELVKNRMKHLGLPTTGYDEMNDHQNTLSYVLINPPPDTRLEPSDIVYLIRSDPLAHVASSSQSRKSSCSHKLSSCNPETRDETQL
In words: Tl+ flux assay in HEK-293 cells stably expressing WT human SLACK. In kind it is cell-based. The settings on record: for IC50 / EC50: CRC; for Mode: Tl+ flux, HEK-293 cells expressing WT SLACK. The essentials: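 Stably transfected HEK-293 cells expressing wild-type human SLACK; thallium flux read-out. IC50 or EC50 taken from concentration-response curves, and each compound classed as inhibitor, activator or not active. Efficacy is the response amplitude at 30 μM test compound, as a percentage of the maximum response to a reference SLACK inhibitor (for inhibitors) or loxapine (for activators).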

[1] abbreviates: IC50 for compounds of mode Inh (also cells printed Inactive).

For `O=S(=O)(c1ccccc1F)N1CC(c2nc(-c3ccsc3)no2)C1` [Compound 11, 5-(1-((2-Fluorophenyl)sulfonyl)azetidin-3-yl)-3-(thiophen-3-yl)-1,2,4-oxadiazole], the “IC50 / EC50” value (EC50 for compounds of mode Act) was determined as 4.8 µM.
Still for that read-out and setting: the result for `O=S(=O)(c1cccc(F)c1)N1CC(c2nc(-c3ccsc3)no2)C1` [Compound 12, 5-(1-((3-Fluorophenyl)sulfonyl)azetidin-3-yl)-3-(thiophen-3-yl)-1,2,4-oxadiazole] reads above 10 µM.
Consider `O=S(=O)(c1ccc(F)cc1)N1CC(c2nc(-c3ccsc3)no2)C1` [Compound 13, 5-(1-((4-Fluorophenyl)sulfonyl)azetidin-3-yl)-3-(thiophen-3-yl)-1,2,4-oxadiazole], for which the Mode entry is on record as “Inactive”. The “IC50 / EC50” value under setting [1] is “Inactive”.
On to `O=S(=O)(c1ccccc1Cl)N1CC(c2nc(-c3ccsc3)no2)C1` [Compound 14, 5-(1-((2-Chlorophenyl)sulfonyl)azetidin-3-yl)-3-(thiophen-3-yl)-1,2,4-oxadiazole], for which the “IC50 / EC50” value (EC50 for compounds of mode Act) came to 7.5 µM.
As for `O=S(=O)(c1cccc(Cl)c1)N1CC(c2nc(-c3ccsc3)no2)C1` [Compound 15, 5-(1-((3-Chlorophenyl)sulfonyl)azetidin-3-yl)-3-(thiophen-3-yl)-1,2,4-oxadiazole], the Mode result is listed as “Inactive”. In addition, under setting [1], the “IC50 / EC50” value was “Inactive”.
Consider `O=S(=O)(c1ccc(Cl)cc1)N1CC(c2nc(-c3ccsc3)no2)C1` [Compound 16, 5-(1-((4-Chlorophenyl)sulfonyl)azetidin-3-yl)-3-(thiophen-3-yl)-1,2,4-oxadiazole], for which the Mode entry was “Inactive”. For the same molecule, the “IC50 / EC50” value under setting [1] is on record as “Inactive”.
Consider `O=S(=O)(c1ccccc1C(F)(F)F)N1CC(c2nc(-c3ccsc3)no2)C1` [Compound 17, 3-(Thiophen-3-yl)-5-(1-((2-(trifluoromethyl)phenyl)sulfonyl)azetidin-3-yl)-1,2,4-oxadiazole], for which the “IC50 / EC50” value (EC50 for compounds of mode Act) is 6.0 µM.
As to `O=S(=O)(c1cccc(C(F)(F)F)c1)N1CC(c2nc(-c3ccsc3)no2)C1` [Compound 18, 3-(Thiophen-3-yl)-5-(1-((3-(trifluoromethyl)phenyl)sulfonyl)azetidin-3-yl)-1,2,4-oxadiazole], the “IC50 / EC50” value (EC50 for compounds of mode Act) amounted to 6.2 µM.
In the case of `O=S(=O)(c1ccc(C(F)(F)F)cc1)N1CC(c2nc(-c3ccsc3)no2)C1` [Compound 19, 3-(Thiophen-3-yl)-5-(1-((4-(trifluoromethyl)phenyl)sulfonyl)azetidin-3-yl)-1,2,4-oxadiazole], the Mode entry is “Inactive”. Besides, the “IC50 / EC50” value under setting [1] is “Inactive”.
For the molecule `Cc1cccc(S(=O)(=O)N2CC(c3nc(-c4ccsc4)no3)C2)c1` [Compound 21, 3-(Thiophen-3-yl)-5-(1-(m-tolylsulfonyl)azetidin-3-yl)-1,2,4-oxadiazole], under “EC50 for compounds of mode Act”, the “IC50 / EC50” value is above 10 µM.
With `Cc1ccc(S(=O)(=O)N2CC(c3nc(-c4ccsc4)no3)C2)cc1` [Compound 22, 3-(Thiophen-3-yl)-5-(1-tosylazetidin-3-yl)-1,2,4-oxadiazole], the Mode result is listed as “Inactive”. Further, the “IC50 / EC50” value under setting [1] is recorded as “Inactive”.
`COc1cccc(S(=O)(=O)N2CC(c3nc(-c4ccsc4)no3)C2)c1` [Compound 24, 5-(1-((3-Methoxyphenyl)sulfonyl)azetidin-3-yl)-3-(thiophen-3-yl)-1,2,4-oxadiazole]: the Mode entry is “Inactive”. Besides, the “IC50 / EC50” value under setting [1] was “Inactive”.
With `CCCCOc1ccccc1S(=O)(=O)N1CC(c2nc(-c3ccsc3)no2)C1` [Compound 28, 5-(1-((2-Butoxyphenyl)sulfonyl)azetidin-3-yl)-3-(thiophen-3-yl)-1,2,4-oxadiazole], the Mode result was “Inactive”. Also, under setting [1], the “IC50 / EC50” value was “Inactive”.
For the molecule `CCNc1ccccc1S(=O)(=O)N1CC(c2nc(-c3ccsc3)no2)C1` [Compound 29], the Mode result is given as “Inactive”. In addition, the “IC50 / EC50” value under setting [1] is given as “Inactive”.
As for `CCCc1ccccc1S(=O)(=O)N1CC(c2nc(-c3ccsc3)no2)C1` [Compound 30], under setting [1], the “IC50 / EC50” value was above 10 µM.
`CCOc1ccccc1CN1CC(c2nc(-c3ccsc3)no2)C1` [Compound 31]: the “IC50 / EC50” value (EC50 for compounds of mode Act) is above 10 µM.
On the same count and under the same terms, the result for `CCOc1ccccc1C(C)N1CC(c2nc(-c3ccsc3)no2)C1` (stereo not shown) [Compound 32] reads above 10 µM; that for `CCOc1ccccc1C(=O)N1CC(c2nc(-c3ccsc3)no2)C1` [Compound 33], above 10 µM; that for `CCOc1ccccc1CC(=O)N1CC(c2nc(-c3ccsc3)no2)C1` [Compound 34], above 10 µM.
Still for that read-out and setting: the figure for `CCOc1ccccc1NC(=O)N1CC(c2nc(-c3ccsc3)no2)C1` [Compound 35] is above 10 µM.
Consider `CCOc1ccccc1OC(=O)N1CC(c2nc(-c3ccsc3)no2)C1` [Compound 36], for which, under “EC50 for compounds of mode Act”, the “IC50 / EC50” value was above 10 µM.
In the case of `CCOc1ccccc1S(=O)(=O)N1CC(c2nc(-c3ccccc3)no2)C1` [Compound 40, 5-(1-((2-Ethoxyphenyl)sulfonyl)azetidin-3-yl)-3-phenyl-1,2,4-oxadiazole], the “IC50 / EC50” value under setting [1] is above 10 µM.
Still for that read-out and setting: the figure for `CCOc1ccccc1S(=O)(=O)N1CC(c2nc(-c3ccccc3F)no2)C1` [Compound 41, 5-(1-((2-Ethoxyphenyl)sulfonyl)azetidin-3-yl)-3-(2-fluorophenyl)-1,2,4-oxadiazole] is 7.9 µM.
Regarding `CCOc1ccccc1S(=O)(=O)N1CC(c2nc(-c3cccc(F)c3)no2)C1` [Compound 42, 5-(1-((2-Ethoxyphenyl)sulfonyl)azetidin-3-yl)-3-(3-fluorophenyl)-1,2,4-oxadiazole], the Mode entry was “Inactive”. In addition, the “IC50 / EC50” value under setting [1] was “Inactive”.
Take `CCOc1ccccc1S(=O)(=O)N1CC(c2nc(-c3ccccc3Cl)no2)C1` [Compound 44, 3-(2-Chlorophenyl)-5-(1-((2-ethoxyphenyl)sulfonyl)azetidin-3-yl)-1,2,4-oxadiazole]: the “IC50 / EC50” value under setting [1] is 8.0 µM.
As to `CCOc1ccccc1S(=O)(=O)N1CC(c2nc(-c3cccc(Cl)c3)no2)C1` [Compound 45, 3-(3-Chlorophenyl)-5-(1-((2-ethoxyphenyl)sulfonyl)azetidin-3-yl)-1,2,4-oxadiazole], the Mode entry is “Inactive”. Moreover, the “IC50 / EC50” value under setting [1] is “Inactive”.
In the case of `CCOc1ccccc1S(=O)(=O)N1CC(c2nc(-c3ccc(Cl)cc3)no2)C1` [Compound 46, 3-(4-Chlorophenyl)-5-(1-((2-ethoxyphenyl)sulfonyl)azetidin-3-yl)-1,2,4-oxadiazole], the “IC50 / EC50” value under setting [1] was 11 µM.
On to `CCOc1ccccc1S(=O)(=O)N1CC(c2nc(-c3ccccc3C(F)(F)F)no2)C1` [Compound 47, 5-(1-((2-Ethoxyphenyl)sulfonyl)azetidin-3-yl)-3-(2-(trifluoromethyl)phenyl)-1,2,4-oxadiazole], for which the “IC50 / EC50” value (EC50 for compounds of mode Act) worked out at 1.9 µM.
With `CCOc1ccccc1S(=O)(=O)N1CC(c2nc(-c3cccc(C(F)(F)F)c3)no2)C1` [Compound 48, 5-(1-((2-Ethoxyphenyl)sulfonyl)azetidin-3-yl)-3-(3-(trifluoromethyl)phenyl)-1,2,4-oxadiazole], the “IC50 / EC50” value under setting [1] was 11 µM.
For the molecule `CCOc1ccccc1S(=O)(=O)N1CC(c2nc(-c3ccccc3C)no2)C1` [Compound 50, 5-(1-((2-Ethoxyphenyl)sulfonyl)azetidin-3-yl)-3-(o-tolyl)-1,2,4-oxadiazole], the “IC50 / EC50” value (EC50 for compounds of mode Act) is above 10 µM.
For the molecule `CCOc1ccccc1S(=O)(=O)N1CC(c2nc(-c3cccc(C)c3)no2)C1` [Compound 51, 5-(1-((2-Ethoxyphenyl)sulfonyl)azetidin-3-yl)-3-(m-tolyl)-1,2,4-oxadiazole], the “IC50 / EC50” value under setting [1] was above 10 µM.
Take `CCOc1ccccc1S(=O)(=O)N1CC(c2nc(-c3ccc(C)cc3)no2)C1` [Compound 52, 5-(1-((2-Ethoxyphenyl)sulfonyl)azetidin-3-yl)-3-(p-tolyl)-1,2,4-oxadiazole]: the Mode entry is “Inactive”. The “IC50 / EC50” value under setting [1] is recorded as “Inactive”.
